# Active and inactive are the calls of the source. No cut-off for these calls is given here.
# Columns and labels:
# [1] = Growth inhibition of human A549 cells after 72 hrs by MTS assay; assay type: functional; conditions: A549, 72 h
# Summary of the method: (§1)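 Proliferation of HeLa and A549 cells was measured by MTS assay. GI50 values, or percent growth inhibition at a single concentration (30 µM), come from at least three independent experiments.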
# [2] = Growth inhibition of human HeLa cells after 72 hrs by MTS assay; assay type: functional; summary of the method: as §1
# [3] = Growth inhibition of human A549 cells at 30 uM after 72 hrs by MTS assay; assay type: functional; conditions: A549, 72 h, read-out: GI; summary of the method: as §1
# [4] = biological target: T1, Kinesin-like protein KIF11 (Homo sapiens) (UniProt P52732); assay: Inhibition of microtubule-stimulated kinesin spindle protein motor domain (unknown origin) ATPase activity at 20 uM preincubated for 20 mins followed by ATP addition measured after 15 mins by kinase-glo based luciferase reporter gene assay
# T1 sequence (whole entry): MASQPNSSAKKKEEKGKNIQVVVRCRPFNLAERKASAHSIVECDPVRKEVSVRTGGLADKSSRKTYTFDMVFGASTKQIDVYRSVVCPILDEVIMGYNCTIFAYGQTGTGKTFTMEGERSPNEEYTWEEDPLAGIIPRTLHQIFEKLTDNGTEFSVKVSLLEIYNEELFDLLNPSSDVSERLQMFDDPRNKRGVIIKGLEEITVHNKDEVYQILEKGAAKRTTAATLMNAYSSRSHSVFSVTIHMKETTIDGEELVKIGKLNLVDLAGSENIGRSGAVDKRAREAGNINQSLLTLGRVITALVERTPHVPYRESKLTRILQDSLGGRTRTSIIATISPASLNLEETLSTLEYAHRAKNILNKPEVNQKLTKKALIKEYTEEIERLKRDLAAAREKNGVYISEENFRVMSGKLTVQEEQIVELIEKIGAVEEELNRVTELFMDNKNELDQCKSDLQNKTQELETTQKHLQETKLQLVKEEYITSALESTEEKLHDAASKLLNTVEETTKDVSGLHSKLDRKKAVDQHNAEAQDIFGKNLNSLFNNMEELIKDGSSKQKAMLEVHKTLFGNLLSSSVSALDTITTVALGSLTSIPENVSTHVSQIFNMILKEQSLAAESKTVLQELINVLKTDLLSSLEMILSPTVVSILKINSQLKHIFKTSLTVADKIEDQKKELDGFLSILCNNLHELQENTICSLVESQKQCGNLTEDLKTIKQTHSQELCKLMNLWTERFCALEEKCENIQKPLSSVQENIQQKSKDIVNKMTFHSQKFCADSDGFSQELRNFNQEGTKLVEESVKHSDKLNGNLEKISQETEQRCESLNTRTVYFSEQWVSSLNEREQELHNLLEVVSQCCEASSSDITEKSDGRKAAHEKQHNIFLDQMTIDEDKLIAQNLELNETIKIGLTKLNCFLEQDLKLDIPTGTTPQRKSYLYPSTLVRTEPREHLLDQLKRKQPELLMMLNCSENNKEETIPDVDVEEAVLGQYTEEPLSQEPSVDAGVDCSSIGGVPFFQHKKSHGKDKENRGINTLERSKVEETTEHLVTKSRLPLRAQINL
# Summary of the method: (§2)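 Inhibition of microtubule-activated KSP ATPase activity was measured in vitro. IC50 values come from three independent experiments. Percent inhibition was also measured at 20 µM.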
# [5] = biological target: T2, Kinesin-like protein KIF11 (Homo sapiens, UniProt P52732); assay: Inhibition of microtubule-stimulated kinesin spindle protein motor domain (unknown origin) ATPase activity preincubated for 20 mins followed by ATP addition measured after 15 mins by kinase-glo based luciferase reporter gene assay; summary of the method: as §2
# T2 sequence (P52732 whole entry): T1 sequence (whole entry)
# [6] = Drug uptake in cytoplasm of human HeLa cells expressing hmAG1-conjugated alpha-tubulin at 20 uM after 20 mins by fluorescence microscopic analysis; assay type: ADME, cell-based
# Summary of the method: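 Live HeLa cells expressing hmAG1-conjugated α-tubulin (cytoplasm marker) or histone H2B (nucleus marker) were incubated with 20 µM probe for 20 min at 37 °C. Probe localization was imaged by live-cell fluorescence microscopy.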
# [7] = Drug uptake in human HeLa cells at G2 phase expressing N-terminal hmAG1-tagged recombinant fluorescent KSP at 20 uM after 20 mins by fluorescence microscopic analysis
# [8] = Drug uptake in human HeLa cells at early mitotic phase expressing N-terminal hmAG1-tagged recombinant fluorescent KSP at 20 uM after 20 mins by fluorescence microscopic analysis
# [9] = biological target: T1, Kinesin-like protein KIF11 (Homo sapiens); assay: Inhibition of hmAG1-fused kinesin spindle protein (unknown origin) ATPase activity expressed in human HeLa cells assessed as accumulation of mitotic cells after 4 hrs by DAPI staining based fluorescence microscopy; assay type: cell-based
# Summary of the method: (§3)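 Synchronized HeLa cells were given compound as they entered M phase and cultured 4 h at 37 °C. Cells were fixed and immunostained for α-tubulin and KSP, with DAPI for chromosomes. The relative mitotic index was averaged over two independent experiments. Mitotic phenotypes, such as prometaphase with monopolar spindles, were scored as a percentage of mitotic cells.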
# [10] = biological target: T1, Kinesin-like protein KIF11 (Homo sapiens); assay: Inhibition of hmAG1-fused kinesin spindle protein (unknown origin) ATPase activity expressed in human HeLa cells assessed as irregular accumulation of KSP in central region of mitotic cells at 40 uM after 4 hrs by DAPI staining based fluorescence microscopy; assay type: cell-based
# [11] = Solubility of the compound in DMEM medium at >50 uM by microscopic analysis; assay type: physicochemical
# Summary of the method: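 During the 4 h mitotic assay in synchronized HeLa cells, the culture medium was inspected by microscopy for deposits of insoluble compound across the tested concentrations.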
# [12] = biological target: T1, Kinesin-like protein KIF11 (Homo sapiens); assay: Inhibition of hmAG1-fused kinesin spindle protein (unknown origin) ATPase activity expressed in human HeLa cells assessed as prometaphase with monopolar spindles at 40 uM after 4 hrs by DAPI staining based fluorescence microscopy relative to control; assay type: cell-based; summary of the method: as §3
# [13] = Drug uptake in monoastral mitotic human HeLa cells expressing N-terminal hmAG1-tagged recombinant fluorescent KSP at 40 uM after 20 mins by fluorescence microscopic analysis; assay type: ADME, cell-based
# Summary of the method: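 HeLa cells stably expressing KSP fused at its N-terminus to hmAG1 were treated in mitosis with 40 µM probe for 20 min at 37 °C. Live-cell fluorescence microscopy compared probe signal with the fluorescent KSP signal in monoastral mitotic cells.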
SMILES,GI50 [1] [µM],GI50 [2] [µM],inhibition of growth at 30 µM [3] [%],inhibition [4] [%],IC50 [5] [µM],Drug uptake [6],Drug uptake [7],Drug uptake [8],inhibition [9],inhibition [10],solubility [11],inhibition [12] [%],Drug uptake [13]
FC(F)(F)c1ccc(-c2cn3ccc[n+]3[n-]2)cc1,> 30,25,6,34,> 20,,,,,,,,
FC(F)(F)c1ccc(-c2ccc(-c3cn4ccc[n+]4[n-]3)cc2)cc1,22,19,,,6.8,Active,Active,Active,Dose-dependent effect,Active,Insoluble,63,Active
